Test results: ChEMBL document CHEMBL1139434, “Highly potent 1-aminocyclohexane-1-carboxylic acid substituted V2 agonists of arginine vasopressin” (J Med Chem, 2004)
Where a SMILES comes first, the peptide text is derived from it. [ ]: non-standard residue; d: D form. The star is where a group is joined. Cyclohexylacetyl(1-SH) = O=C(CC1(S)CCCCC1)*; Ac6c = NC1(C(=O)O)CCCCC1

Assays:
[1] = species: Rattus norvegicus; assay: Compound was evaluated for antidiuretic activity with t1/2 of 60 in male rats by modified Burn test; type: functional, Urine
[2] = species: Rattus norvegicus; assay: Compound was evaluated for in vitro uterotonic activity in the absence of magnesium ions in female wistar rats; type: functional; details: for Kb: read-out: pA2 (converted)
Procedure, shortened: (§1)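 Uterus from Wistar females estrogenized 48 h beforehand, tested in vitro in the absence of magnesium ions. Synthetic oxytocin was the standard. Dose–response curves built from single additions, or cumulatively without washing between increasing doses. Values are means of three to five separate experiments.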

[3] = species: Rattus norvegicus; assay: (§2) Compound was evaluated for vasopressor activity in phenoxybenzamine-treated male rats; type: functional, organism-based; details: read-out: pA2 (converted)
Procedure, shortened: (§3)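 Pressor response measured in phenoxybenzamine-treated male Wistar rats, with synthetic arginine vasopressin as standard. Dose–response curves built from single administrations, or cumulatively without washing between increasing doses. Values are means of three to five separate experiments.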

[4] = species: Rattus norvegicus; assay: Compound was evaluated for antidiuretic activity with t1/2 of 200 min in male rats by modified Burn test; type: functional, Urine
[5] = species: Rattus norvegicus; assay: as §2; type: functional; procedure, shortened: as §3
[6] = species: Rattus norvegicus; assay: Compound was evaluated for antidiuretic activity with t1/2 of 60 min in male rats by modified Burn test; range is 800-50000; type: functional, Urine
[7] = species: Rattus norvegicus; assay: Compound was evaluated for in vitro uterotonic activity in the absence of magnesium ions in female wistar rats; range is 1.5-5.1; type: functional; procedure, shortened: as §1
[8] = species: Rattus norvegicus; assay: Compound was evaluated for antidiuretic activity with t1/2 of 60 min in male rats by modified Burn test; range is 750-900; type: functional, Urine
[9] = species: Rattus norvegicus; assay: Compound was evaluated for antidiuretic activity with t1/2 of 60 min in male rats by modified Burn test; range is 114-257; type: functional, Urine
[10] = species: Rattus norvegicus; assay: Compound was evaluated for antidiuretic activity with t1/2 of 60 min in male rats by modified Burn test; range is 1300-1745; type: functional, Urine
[11] = species: Rattus norvegicus; assay: Compound was evaluated for vasopressor activity in phenoxybenzamine-treated male rats; range is 346-370; type: functional; procedure, shortened: as §3
[12] = species: Rattus norvegicus; assay: Compound was evaluated for in vitro uterotonic activity in the absence of magnesium ions in female wistar rats; range is 27-63; type: functional; procedure, shortened: as §1

Row | Compound | Activity [1] | Kb [2] | Activity [4] | Activity [2] | Activity [5] | other results
1 | CC(C)[C@H](NC(=O)[C@H](Cc1ccccc1)NC(=O)C1(NC(=O)CCS)CCCCC1)C(=O)N[C@@H](CC(N)=O)C(=O)N[C@@H](CS)C(=O)N1CCC[C@H]1C(=O)N[C@H](CCCN=C(N)N)C(=O)NCC(N)=O | ~4500 IU/mg | 15.5 nM | ~50000 IU/mg |  |  | Kb [3]: 724 nM
2 | NC(=O)CC[C@H](NC(=O)C1(NC(=O)[C@H](Cc2ccc(O)cc2)NC(=O)[C@@H](N)CS)CCCCC1)C(=O)N[C@@H](CC(N)=O)C(=O)N[C@@H](CS)C(=O)N1CCC[C@H]1C(=O)N[C@H](CCCN=C(N)N)C(=O)NCC(N)=O | ~0.1 IU/mg |  | ~1.4 IU/mg | 0 IU/mg | 0 IU/mg | 
3 | NC(=O)CC[C@H](NC(=O)[C@H](Cc1ccccc1)NC(=O)C1(NC(=O)CCS)CCCCC1)C(=O)N[C@@H](CC(N)=O)C(=O)N[C@@H](CS)C(=O)N1CCC[C@H]1C(=O)N[C@H](CCCN=C(N)N)C(=O)NCC(N)=O | ~4500 IU/mg | 316 nM | ~50000 IU/mg | 0.31 IU/mg |  | 
4 | NC(=O)CC[C@H](NC(=O)C1(NC(=O)[C@H](Cc2ccc(O)cc2)NC(=O)CCS)CCCCC1)C(=O)N[C@@H](CC(N)=O)C(=O)N[C@@H](CS)C(=O)N1CCC[C@H]1C(=O)N[C@H](CCCN=C(N)N)C(=O)NCC(N)=O | <4 IU/mg |  |  | 0 IU/mg | 0 IU/mg | 
5 | NC(=O)CC[C@H](NC(=O)[C@H](Cc1ccccc1)NC(=O)[C@H](Cc1ccc(O)cc1)NC(=O)CCS)C(=O)N[C@@H](CC(N)=O)C(=O)N[C@@H](CS)C(=O)N1CCC[C@H]1C(=O)N[C@H](CCCN=C(N)N)C(=O)NCC(N)=O |  |  |  |  |  | Activity [6]: <50000 IU/mg; Activity [7]: <5.1 IU/mg
6 | NC(=O)CC[C@H](NC(=O)C1(NC(=O)[C@H](Cc2ccc(O)cc2)NC(=O)CCS)CCCCC1)C(=O)N[C@@H](CC(N)=O)C(=O)N[C@@H](CS)C(=O)N1CCC[C@H]1C(=O)N[C@@H](CCCN=C(N)N)C(=O)NCC(N)=O | ~0.8 IU/mg |  | ~25 IU/mg | <0.04 IU/mg | 0.34 IU/mg | 
7 | NC(=O)CC[C@H](NC(=O)[C@H](Cc1ccccc1)NC(=O)C1(NC(=O)[C@@H](N)CS)CCCCC1)C(=O)N[C@@H](CC(N)=O)C(=O)N[C@@H](CS)C(=O)N1CCC[C@H]1C(=O)N[C@@H](CCCN=C(N)N)C(=O)NCC(N)=O |  | ~2510 nM | ~9300 IU/mg |  | 56.6 IU/mg | Activity [8]: <900 IU/mg
8 | NC(=O)CC[C@H](NC(=O)C1(NC(=O)[C@H](Cc2ccc(O)cc2)NC(=O)[C@@H](N)CS)CCCCC1)C(=O)N[C@@H](CC(N)=O)C(=O)N[C@@H](CS)C(=O)N1CCC[C@H]1C(=O)N[C@@H](CCCN=C(N)N)C(=O)NCC(N)=O | ~0.1 IU/mg |  | ~1.4 IU/mg | 0 IU/mg | 0.24 IU/mg | 
9 | NC(=O)CC[C@H](NC(=O)[C@H](Cc1ccccc1)NC(=O)C1(NC(=O)CCS)CCCCC1)C(=O)N[C@@H](CC(N)=O)C(=O)N[C@@H](CS)C(=O)N1CCC[C@H]1C(=O)N[C@@H](CCCN=C(N)N)C(=O)NCC(N)=O | ~4500 IU/mg | 794 nM | ~50000 IU/mg | 0.71 IU/mg | 17.2 IU/mg | 
10 | NC(=O)CC[C@H](NC(=O)[C@H](Cc1ccccc1)NC(=O)C1(NC(=O)[C@@H](N)CS)CCCCC1)C(=O)N[C@@H](CC(N)=O)C(=O)N[C@@H](CS)C(=O)N1CCC[C@H]1C(=O)N[C@H](CCCN=C(N)N)C(=O)NCC(N)=O |  | ~2000 nM | ~9300 IU/mg |  |  | Kb [3]: ~1580 nM; Activity [8]: <900 IU/mg
11 | NC(=O)CC[C@H](NC(=O)[C@H](Cc1ccccc1)NC(=O)C1(NC(=O)CC2(S)CCCCC2)CCCCC1)C(=O)N[C@@H](CC(N)=O)C(=O)N[C@@H](CS)C(=O)N1CCC[C@H]1C(=O)N[C@H](CCCN=C(N)N)C(=O)NCC(N)=O | <4 IU/mg | 47.9 nM |  |  |  | Kb [3]: 234 nM
12 | NC(=O)CC[C@H](NC(=O)[C@H](Cc1ccccc1)NC(=O)[C@H](Cc1ccc(O)cc1)NC(=O)[C@@H](N)CS)C(=O)N[C@@H](CC(N)=O)C(=O)N[C@@H](CS)C(=O)N1CCC[C@H]1C(=O)N[C@H](CCCN=C(N)N)C(=O)NCC(N)=O |  |  |  | 0.4 IU/mg | 4.1 IU/mg | Activity [9]: <257 IU/mg
13 | CC(C)[C@H](NC(=O)C1(NC(=O)[C@H](Cc2ccc(O)cc2)NC(=O)CCS)CCCCC1)C(=O)N[C@@H](CC(N)=O)C(=O)N[C@@H](CS)C(=O)N1CCC[C@H]1C(=O)N[C@H](CCCN=C(N)N)C(=O)NCC(N)=O | 450 IU/mg |  | 4500 IU/mg | 0 IU/mg | 0 IU/mg | 
14 | NC(=O)CC[C@H](NC(=O)[C@H](Cc1ccccc1)NC(=O)C1(NC(=O)CC2(S)CCCCC2)CCCCC1)C(=O)N[C@@H](CC(N)=O)C(=O)N[C@@H](CS)C(=O)N1CCC[C@H]1C(=O)N[C@@H](CCCN=C(N)N)C(=O)NCC(N)=O | ~0.1 IU/mg | 46.8 nM | ~1.4 IU/mg |  |  | Kb [3]: 55 nM
15 | NC(=O)CC[C@H](NC(=O)[C@H](Cc1ccccc1)NC(=O)[C@H](Cc1ccc(O)cc1)NC(=O)CCS)C(=O)N[C@@H](CC(N)=O)C(=O)N[C@@H](CS)C(=O)N1CCC[C@H]1C(=O)N[C@@H](CCCN=C(N)N)C(=O)NCC(N)=O |  |  |  |  |  | Activity [10]: <1745 IU/mg; Activity [11]: <370 IU/mg; Activity [12]: <63 IU/mg
16 | CC(C)[C@H](NC(=O)[C@H](Cc1ccccc1)NC(=O)[C@H](Cc1ccc(O)cc1)NC(=O)[C@@H](N)CS)C(=O)N[C@@H](CC(N)=O)C(=O)N[C@@H](CS)C(=O)N1CCC[C@H]1C(=O)N[C@@H](CCCN=C(N)N)C(=O)NCC(N)=O (H-CYFVNCPRG-NH2) | 738 IU/mg |  |  |  | 32 IU/mg | 
17 | CC(C)[C@H](NC(=O)C1(NC(=O)[C@H](Cc2ccc(O)cc2)NC(=O)[C@@H](N)CS)CCCCC1)C(=O)N[C@@H](CC(N)=O)C(=O)N[C@@H](CS)C(=O)N1CCC[C@H]1C(=O)N[C@@H](CCCN=C(N)N)C(=O)NCC(N)=O (H-CY[Ac6c]VNCPRG-NH2) | <0.4 IU/mg |  |  | 0 IU/mg | 0 IU/mg | 
18 | CC(C)[C@H](NC(=O)[C@H](Cc1ccccc1)NC(=O)C1(NC(=O)[C@@H](N)CS)CCCCC1)C(=O)N[C@@H](CC(N)=O)C(=O)N[C@@H](CS)C(=O)N1CCC[C@H]1C(=O)N[C@@H](CCCN=C(N)N)C(=O)NCC(N)=O (H-C[Ac6c]FVNCPRG-NH2) | ~2300 IU/mg | 126 nM | ~23000 IU/mg |  | 0.9 IU/mg | 
19 | NC(=O)CC[C@H](NC(=O)[C@H](Cc1ccccc1)NC(=O)[C@H](Cc1ccc(O)cc1)NC(=O)CC1(S)CCCCC1)C(=O)N[C@@H](CC(N)=O)C(=O)N[C@@H](CS)C(=O)N1CCC[C@H]1C(=O)N[C@@H](CCCN=C(N)N)C(=O)NCC(N)=O ({Cyclohexylacetyl(1-SH)}-YFQNCPRG-NH2) | 0.03 IU/mg |  |  |  |  | Kb [3]: 4.47 nM
20 | CC(C)[C@H](NC(=O)C1(NC(=O)[C@H](Cc2ccc(O)cc2)NC(=O)CC2(S)CCCCC2)CCCCC1)C(=O)N[C@@H](CC(N)=O)C(=O)N[C@@H](CS)C(=O)N1CCC[C@H]1C(=O)N[C@@H](CCCN=C(N)N)C(=O)NCC(N)=O ({Cyclohexylacetyl(1-SH)}-Y[Ac6c]VNCPRG-NH2) | <4 IU/mg | ≥ 1000 nM |  |  | 0 IU/mg | 
21 | N=C(N)NCCC[C@H](NC(=O)[C@@H]1CCCN1C(=O)[C@@H]1CSSC[C@H](N)C(=O)N[C@@H](Cc2ccc(O)cc2)C(=O)N[C@@H](Cc2ccccc2)C(=O)N[C@@H](CCC(N)=O)C(=O)N[C@@H](CC(N)=O)C(=O)N1)C(=O)NCC(N)=O [VASOPRESSIN] | 465 IU/mg |  |  | 17 IU/mg | 412 IU/mg | 
